According to ChEMBL document CHEMBL1687901 (J Med Chem, 2011):

What was measured:
Type in all cases: functional
[1] = test system: Escherichia coli; assay: Antibacterial activity against tetracycline-resistant Escherichia coli isolate 155 harboring tet(A) gene by CLSI M07-A8 method
How it was run: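 MICs were determined by CLSI broth microdilution in freshly prepared cation-adjusted Mueller Hinton broth, kept at 4 °C before use. Defibrinated horse blood was added as appropriate. The highest concentration tested was 32 μg/mL. Runs met QC ranges for comparator antibiotics with ATCC quality control strains.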

[2] = test system: Streptococcus pneumoniae; assay: Antibacterial activity against tetracycline-resistant Streptococcus pneumoniae isolate 160 harboring tet(M) gene by CLSI M07-A8 method
How it was run: (§1)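 MICs were determined by CLSI broth microdilution in freshly prepared cation-adjusted Mueller Hinton broth, kept at 4 °C before use. Defibrinated horse blood was added as appropriate. Runs met QC ranges for comparator antibiotics with ATCC quality control strains.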

[3] = test system: Streptococcus pneumoniae; assay: Antibacterial activity against Streptococcus pneumoniae ATCC 49619 by CLSI M07-A8 method
[4] = test system: Staphylococcus aureus; assay: Antibacterial activity against wild type Staphylococcus aureus Smith ATCC 13709 by CLSI M07-A8 method
[5] = test system: Staphylococcus aureus; assay: Antibacterial activity against tetracycline-resistant Staphylococcus aureus isolate 161 harboring tet(M) gene by CLSI M07-A8 method; how it was run: as §1
[6] = test system: Klebsiella pneumoniae; assay: Antibacterial activity against Klebsiella pneumoniae ATCC 13883 by CLSI M07-A8 method
[7] = test system: Escherichia coli; assay: Antibacterial activity against Escherichia coli ATCC 25922 by CLSI M07-A8 method
[8] = test system: Staphylococcus aureus; assay: Antibacterial activity against tetracycline-resistant Staphylococcus aureus isolate 158 harboring tet(K) gene by CLSI M07-A8 method; how it was run: as §1
[9] = test system: Escherichia coli; assay: Inhibition of protein synthesis in Escherichia coli S30 extract by coupled transcription/translation assay
How it was run: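 Coupled transcription/translation used an E. coli S30 extract with a firefly luciferase reporter. Compounds were diluted in water and tested as a three-point titration in duplicate. Reactions ran 1 h at 37 °C and were stopped on ice for 5 min, then luciferase substrate was added and luminescence read. Percent inhibition was calculated against uninhibited controls averaged per plate, and IC50 derived.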

SMILES | MIC [1] [µg/mL] | MIC [2] [µg/mL] | MIC [3] [µg/mL] | MIC [4] [µg/mL] | MIC [5] [µg/mL] | MIC [6] [µg/mL] | MIC [7] [µg/mL] | MIC [8] [µg/mL] | IC50 [9] [µg/mL]
CC(C)Nc1nc(Cl)c2c(c1O)C(=O)C1=C(O)[C@]3(O)C(=O)C(C(N)=O)=C(O)[C@@H](N(C)C)[C@@H]3C[C@@H]1C2.Cl.Cl.Cl | > 32 | 16 | 2 | 1 | 4 | 32 | 32 | 2 | 
CN(C)[C@@H]1C(O)=C(C(N)=O)C(=O)[C@@]2(O)C(O)=C3C(=O)c4c(cnc(-c5ccccc5)c4O)C[C@H]3C[C@@H]12.Cl.Cl | > 32 | 8 | 2 | 4 | 8 | 32 | 16 | 16 | 
CN(C)CC(C)(C)CNc1nc(F)c2c(c1O)C(=O)C1=C(O)[C@]3(O)C(=O)C(C(N)=O)=C(O)[C@@H](N(C)C)[C@@H]3C[C@@H]1C2.Cl | 8 | 1 | 0.5 | 1 | 2 | 2 | 1 | 0.5 | 
Cc1ncc(O)c2c1C[C@H]1C[C@H]3[C@H](N(C)C)C(O)=C(C(N)=O)C(=O)[C@@]3(O)C(O)=C1C2=O.Cl.Cl | > 32 | > 32 | 0.25 | 1 | 32 | 1 | 1 | 0.5 | 
CCCNc1nc(N(C)C)c2c(c1O)C(=O)C1=C(O)[C@]3(O)C(=O)C(C(N)=O)=C(O)[C@@H](N(C)C)[C@@H]3C[C@@H]1C2.Cl.Cl | > 32 | > 32 | 8 |  | > 32 | > 32 | 32 |  | 3.4
Cc1ncc2c(c1O)C(=O)C1=C(O)[C@]3(O)C(=O)C(C(N)=O)=C(O)[C@@H](N(C)C)[C@@H]3C[C@@H]1C2.Cl.Cl | > 32 | 16 | 1 | 4 | 32 | 8 | 8 | 32 | 
CC(C)OCCNc1nc(Cl)c2c(c1O)C(=O)C1=C(O)[C@]3(O)C(=O)C(C(N)=O)=C(O)[C@@H](N(C)C)[C@@H]3C[C@@H]1C2.Cl.Cl.Cl | > 32 | 4 | 0.031 | 0.5 | 2 | 16 | 8 | 0.25 | 
CCCc1nc(Cl)c2c(c1O)C(=O)C1=C(O)[C@]3(O)C(=O)C(C(N)=O)=C(O)[C@@H](N(C)C)[C@@H]3C[C@@H]1C2.Cl | > 32 | 4 | 1 | 1 | 4 | 32 | > 32 | 4 | 
COCCNc1nc(Cl)c2c(c1O)C(=O)C1=C(O)[C@]3(O)C(=O)C(C(N)=O)=C(O)[C@@H](N(C)C)[C@@H]3C[C@@H]1C2.Cl.Cl.Cl | 32 | 4 | 0.063 | 0.031 | 4 | 4 | 1 | 1 | 
CCNc1nc(Cl)c2c(c1O)C(=O)C1=C(O)[C@]3(O)C(=O)C(C(N)=O)=C(O)[C@@H](N(C)C)[C@@H]3C[C@@H]1C2.Cl.Cl.Cl | 16 | 4 | 0.031 | 0.031 | 1 | 2 | 0.5 | 0.5 | 
Cc1nc(Cl)c2c(c1O)C(=O)C1=C(O)[C@]3(O)C(=O)C(C(N)=O)=C(O)[C@@H](N(C)C)[C@@H]3C[C@@H]1C2.Cl | > 32 | 8 | 0.5 | 2 | 8 | 8 | 8 | 16 | 
CN(C)[C@@H]1C(O)=C(C(N)=O)C(=O)[C@@]2(O)C(O)=C3C(=O)c4c(O)c(NCC(C)(C)CN5CCCC5)nc(Cl)c4C[C@H]3C[C@@H]12.Cl | 8 | 0.25 | 0.031 | 0.5 | 2 | 4 | 2 | 0.125 | 
CN(C)[C@@H]1C(O)=C(C(N)=O)C(=O)[C@@]2(O)C(O)=C3C(=O)c4c(O)cnc(Cl)c4C[C@H]3C[C@@H]12.Cl | > 32 | 32 | 1 | 1 | 32 | 4 | 2 | 32 | 
